From ChEMBL document CHEMBL3259731, “Design, synthesis, and biological evaluation of novel FAK scaffold inhibitors targeting the FAK-VEGFR3 protein-protein interaction” (Eur J Med Chem, 2014)
Structures can show the parent of a compound that is named as a salt. Active and inactive are the calls of the source. No cut-off for these calls is given here.

Legend:
[1] = target: T1, Focal adhesion kinase 1/vascular endothelial growth factor receptor 3 (Homo sapiens) (UniProt P35916+Q05397); assay: Inhibition of FAK/VEGFR-3 interaction in human MIAPaCa2 cells transfected with retroviral expression vector pMSCV-LucSh assessed as reduction in VEGFR3 pan-phosphorylated tyrosine level after 24 hrs by immunoprecipitation assay; assay type: cell-based; settings: MIA PaCa-2
T1 sequence (P35916 whole entry, looked up): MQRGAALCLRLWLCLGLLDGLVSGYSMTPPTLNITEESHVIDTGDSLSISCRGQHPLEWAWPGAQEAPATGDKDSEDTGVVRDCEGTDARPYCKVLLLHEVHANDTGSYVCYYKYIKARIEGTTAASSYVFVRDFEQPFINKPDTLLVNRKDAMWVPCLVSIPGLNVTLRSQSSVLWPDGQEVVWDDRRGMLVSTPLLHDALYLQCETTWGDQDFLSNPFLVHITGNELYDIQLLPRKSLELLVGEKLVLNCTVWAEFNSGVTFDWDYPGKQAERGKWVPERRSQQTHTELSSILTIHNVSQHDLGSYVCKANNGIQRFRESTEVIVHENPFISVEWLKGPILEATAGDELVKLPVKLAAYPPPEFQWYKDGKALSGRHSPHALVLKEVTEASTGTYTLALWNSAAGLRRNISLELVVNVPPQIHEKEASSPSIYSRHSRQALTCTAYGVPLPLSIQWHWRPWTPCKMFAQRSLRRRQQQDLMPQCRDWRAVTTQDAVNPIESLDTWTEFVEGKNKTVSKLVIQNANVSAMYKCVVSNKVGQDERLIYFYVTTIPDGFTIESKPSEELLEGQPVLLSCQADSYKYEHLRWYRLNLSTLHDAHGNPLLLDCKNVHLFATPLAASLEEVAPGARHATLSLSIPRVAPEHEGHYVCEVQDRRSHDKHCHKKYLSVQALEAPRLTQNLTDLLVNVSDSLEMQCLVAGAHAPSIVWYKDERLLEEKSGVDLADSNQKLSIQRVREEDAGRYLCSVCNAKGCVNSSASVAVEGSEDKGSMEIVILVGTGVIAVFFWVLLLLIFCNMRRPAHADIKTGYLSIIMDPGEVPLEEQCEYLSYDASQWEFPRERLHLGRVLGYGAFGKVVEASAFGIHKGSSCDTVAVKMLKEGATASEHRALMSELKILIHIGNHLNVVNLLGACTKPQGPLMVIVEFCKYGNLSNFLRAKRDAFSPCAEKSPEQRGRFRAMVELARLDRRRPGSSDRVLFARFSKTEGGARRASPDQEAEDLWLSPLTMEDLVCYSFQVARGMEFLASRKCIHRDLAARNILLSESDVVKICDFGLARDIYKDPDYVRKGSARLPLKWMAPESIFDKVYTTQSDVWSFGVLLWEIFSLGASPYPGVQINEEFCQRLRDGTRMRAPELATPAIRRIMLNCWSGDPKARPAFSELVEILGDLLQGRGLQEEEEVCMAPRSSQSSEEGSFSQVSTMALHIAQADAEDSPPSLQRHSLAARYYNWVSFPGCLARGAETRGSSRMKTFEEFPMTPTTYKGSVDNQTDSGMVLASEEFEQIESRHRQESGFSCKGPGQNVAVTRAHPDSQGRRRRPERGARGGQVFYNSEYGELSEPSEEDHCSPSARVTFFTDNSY
T1 sequence (Q05397 whole entry, looked up): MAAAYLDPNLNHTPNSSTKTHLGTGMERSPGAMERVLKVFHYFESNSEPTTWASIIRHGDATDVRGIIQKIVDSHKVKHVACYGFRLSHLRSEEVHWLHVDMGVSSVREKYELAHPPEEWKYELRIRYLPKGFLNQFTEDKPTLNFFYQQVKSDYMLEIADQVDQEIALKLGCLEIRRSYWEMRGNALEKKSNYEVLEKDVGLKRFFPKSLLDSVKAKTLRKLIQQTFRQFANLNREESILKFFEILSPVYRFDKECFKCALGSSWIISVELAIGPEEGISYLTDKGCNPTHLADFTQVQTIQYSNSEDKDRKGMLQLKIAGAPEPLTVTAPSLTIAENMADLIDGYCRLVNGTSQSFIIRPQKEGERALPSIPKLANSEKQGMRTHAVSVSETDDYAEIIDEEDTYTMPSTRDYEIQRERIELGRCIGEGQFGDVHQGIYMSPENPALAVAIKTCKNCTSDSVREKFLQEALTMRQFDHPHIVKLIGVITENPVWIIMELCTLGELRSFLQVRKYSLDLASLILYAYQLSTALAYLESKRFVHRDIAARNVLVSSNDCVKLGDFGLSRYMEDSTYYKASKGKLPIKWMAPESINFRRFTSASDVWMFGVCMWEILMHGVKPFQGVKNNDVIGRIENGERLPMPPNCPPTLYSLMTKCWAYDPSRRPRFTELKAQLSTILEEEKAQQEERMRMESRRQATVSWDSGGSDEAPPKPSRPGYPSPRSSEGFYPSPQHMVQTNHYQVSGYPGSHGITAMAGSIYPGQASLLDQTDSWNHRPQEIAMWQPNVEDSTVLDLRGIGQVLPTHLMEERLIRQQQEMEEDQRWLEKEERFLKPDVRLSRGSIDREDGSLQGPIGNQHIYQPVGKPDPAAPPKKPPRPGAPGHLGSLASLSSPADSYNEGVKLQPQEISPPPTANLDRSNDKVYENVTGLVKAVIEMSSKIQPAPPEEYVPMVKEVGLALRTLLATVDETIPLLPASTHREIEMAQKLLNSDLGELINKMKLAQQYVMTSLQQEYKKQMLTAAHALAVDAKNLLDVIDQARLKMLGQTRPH
Outline: (§1)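 Cells treated at increasing doses for 24 h, then lysed in NP40 buffer with inhibitors. 500 or 800 µg lysate precleared, then immunoprecipitated with FAK 4.47 or VEGFR3 9D9, with isotype IgG and no-antibody controls, overnight with Protein A/G beads at 4 °C. Immunoblotted for pan-phosphotyrosine (4G10), total FAK and total VEGFR3. Bands quantified by densitometry.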

MIA PaCa-2 [2] = assay: Cytotoxicity against human MIAPaCa2 cells transfected with retroviral expression vector pMSCV-LucSh assessed as inhibition of colony formation at >10 uM after 14 days by 1,9-dimethyl-methylene blue staining-based assay; assay type: functional, cell-based
Outline: (§2)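 700 cells/well seeded, and compound added at once at the specified concentrations. Incubated 10–14 days at 37 °C (figure legend gives 14 days). Colonies stained with 0.25% 1,9-dimethyl-methylene blue in 50% methanol for 1 h, washed, dried and scanned. Run in duplicate and repeated three times independently.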

MCF7 [3] = assay: Cytotoxicity against human MCF7 cells overexpressing VEGFR-3/FAK assessed as inhibition of colony formation at >10 uM after 14 days by 1,9-dimethyl-methylene blue staining-based assay; assay type: functional, cell-based
Outline: (§3)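 Colony formation. 700 cells/well seeded with compound added immediately, then incubated at 37 °C for 10–14 days (legend: 14 days). Colonies stained for 1 h with 0.25% 1,9-dimethyl-methylene blue in 50% methanol, washed, dried and scanned. Duplicate wells, three independent experiments.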

[4] = target: T1, Focal adhesion kinase 1/vascular endothelial growth factor receptor 3 (Homo sapiens); assay: Inhibition of FAK/VEGFR-3 interaction in human MIAPaCa2 cells transfected with retroviral expression vector pMSCV-LucSh assessed as decrease in levels of VEGFR3 and phosphorylated tyrosine residues associated with FAK protein after 24 hrs by immunoprecipitation assay; assay type: cell-based; settings: MIA PaCa-2; outline: as §1
[5] = target: T1, Focal adhesion kinase 1/vascular endothelial growth factor receptor 3 (Homo sapiens); assay: Inhibition of FAK/VEGFR-3 interaction in human MIAPaCa2 cells transfected with retroviral expression vector pMSCV-LucSh assessed as reduction in VEGFR3 pan-phosphorylated tyrosine level after 24 hrs by densitometric analysis; assay type: cell-based; settings: MIA PaCa-2; outline: as §1
[6] = target: T1, Focal adhesion kinase 1/vascular endothelial growth factor receptor 3 (Homo sapiens); assay: Inhibition of FAK/VEGFR-3 interaction in human MIAPaCa2 cells transfected with retroviral expression vector pMSCV-LucSh assessed as decrease in levels of VEGFR3 and phosphorylated tyrosine residues associated with FAK protein after 24 hrs by densitometric analysis; assay type: cell-based; settings: MIA PaCa-2; outline: as §1
Focal adhesion kinase 1 [7] = target: T2, Focal adhesion kinase 1 (Homo sapiens, UniProt Q05397); assay: Binding affinity to biotinylated human FAK FAT domain by biolayer interoferometry
Outline: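 Bio-layer interferometry on super streptavidin biosensor tips, pre-wetted in buffer for a baseline before FAT protein immobilization. Association and dissociation measured over 210 s at two small-molecule concentrations. Kon, Koff and Kd derived from the kinetic fits.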
Target sequence in this assay (Q05397 whole entry, the tested form may be a part): as the sequence (Q05397 whole entry, looked up) above

C8161 = assay: Cytotoxicity against human C8161 cells assessed as growth inhibition at 50 uM after 72 hrs by MTS assay; assay type: functional, cell-based
Outline: (§4)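 MTS assay. Cells kept in DMEM with 10% FBS, plated at 5000 cells/well and left to attach overnight, then exposed to compound (screening at 50 µM) for 72 h at 37 °C. MTS reagent added for about 1 h, then absorbance read at 570 nm. Viability normalized to DMSO/untreated controls. Three independent experiments, 3–5 replicate wells per concentration.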

MDA-MB-231 = assay: Cytotoxicity against human MDA-MB-231 cells assessed as growth inhibition at 50 uM after 72 hrs by MTS assay; assay type: functional, cell-based; outline: as §4
PANC-1 = assay: Cytotoxicity against human PANC1 cells transfected with retroviral expression vector pMSCV-LucSh assessed as growth inhibition at 50 uM after 72 hrs by MTS assay; assay type: functional, cell-based
Outline: (§5)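 Cells seeded at 5000/well, attached overnight, then given 50 µM of each analog for 72 h at 37 °C. MTS reagent added for about 1 h, absorbance read at 570 nm. Viability normalized to DMSO/untreated controls. Three independent experiments, each with 3–5 replicate wells per concentration. Cells kept in DMEM with 10% FBS.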

MIA PaCa-2 [8] = assay: Cytotoxicity against human MIAPaCa2 cells transfected with retroviral expression vector pMSCV-LucSh assessed as growth inhibition at 50 uM after 72 hrs by MTS assay; assay type: functional, cell-based; outline: as §5
A-375 = assay: Cytotoxicity against human A375 cells assessed as growth inhibition at 50 uM after 72 hrs by MTS assay; assay type: functional, cell-based; outline: as §4
U-87MG ATCC = assay: Cytotoxicity against human U87 cells assessed as growth inhibition at 50 uM after 72 hrs by MTS assay; assay type: functional, cell-based; outline: as §4
[9] = target: Vascular endothelial growth factor receptor 1 (Homo sapiens) (UniProt P17948); assay: Inhibition of FLT1 (unknown origin) at 1 uM by Z'-LYTE assay relative to control
Outline: (§6)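 Z'-LYTE SelectScreen single-point biochemical kinase assay, done by an outside service. Compound at 1 µM with 100 µM ATP in the reaction. Percent inhibition calculated per the Z'-LYTE analysis protocol, as the mean of two independent runs.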

MCF7 [10] = assay: Cytotoxicity against human MCF7 cells overexpressing VEGFR-3/FAK after 72 hrs by MTS assay; assay type: functional, cell-based; outline: as §4
MCF7 [11] = assay: Cytotoxicity against human MCF7 cells overexpressing VEGFR-3/FAK assessed as inhibition of colony formation at 10 uM after 14 days by 1,9-dimethyl-methylene blue staining-based assay; assay type: functional, cell-based; outline: as §3
[12] = target: Proto-oncogene tyrosine-protein kinase Src (Homo sapiens) (UniProt P12931); assay: Inhibition of SRC (unknown origin) at 1 uM by Z'-LYTE assay relative to control; outline: as §6
Chain of Proto-oncogene tyrosine-protein kinase Src (Homo sapiens) (P12931 2-536 limits assumed): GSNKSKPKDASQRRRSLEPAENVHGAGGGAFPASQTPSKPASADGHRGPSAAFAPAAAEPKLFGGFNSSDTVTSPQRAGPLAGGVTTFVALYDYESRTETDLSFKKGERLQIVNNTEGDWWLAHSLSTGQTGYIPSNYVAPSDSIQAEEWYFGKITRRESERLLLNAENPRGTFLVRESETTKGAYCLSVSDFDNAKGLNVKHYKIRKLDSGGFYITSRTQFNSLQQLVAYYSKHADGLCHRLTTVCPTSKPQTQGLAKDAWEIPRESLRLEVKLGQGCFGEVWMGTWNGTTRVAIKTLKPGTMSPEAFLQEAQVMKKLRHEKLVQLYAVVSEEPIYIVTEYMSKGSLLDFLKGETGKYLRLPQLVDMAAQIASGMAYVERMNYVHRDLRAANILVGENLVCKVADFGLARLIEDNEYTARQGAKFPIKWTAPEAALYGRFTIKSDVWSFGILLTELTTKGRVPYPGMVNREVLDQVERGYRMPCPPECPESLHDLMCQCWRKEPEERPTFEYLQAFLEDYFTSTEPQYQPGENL

Focal adhesion kinase 1 [13] = target: T2, Focal adhesion kinase 1; assay: Inhibition of PTK2 (unknown origin) at 1 uM by Z'-LYTE assay relative to control; outline: as §6
MCF7 [14] = assay: Induction of apoptosis in human MCF7 cells overexpressing VEGFR-3/FAK assessed as increase in PARP cleavage after 24 hrs; assay type: functional, cell-based
Outline: (§7)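 MCF7-VEGFR3 cells grown to about 80% confluence, then given compound at the indicated concentrations for 24 h at 37 °C. Lysed in 1% NP40 buffer with phosphatase and protease inhibitors. 30 µg protein run by SDS-PAGE and immunoblotted with caspase-3 and PARP rabbit polyclonal antibodies, detected by ECL.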

[15] = target: Epidermal growth factor receptor (Homo sapiens) (UniProt P00533); assay: Inhibition of EGFR (unknown origin) at 1 uM by Z'-LYTE assay relative to control; outline: as §6
Chain of Epidermal growth factor receptor (Homo sapiens) (P00533 whole entry): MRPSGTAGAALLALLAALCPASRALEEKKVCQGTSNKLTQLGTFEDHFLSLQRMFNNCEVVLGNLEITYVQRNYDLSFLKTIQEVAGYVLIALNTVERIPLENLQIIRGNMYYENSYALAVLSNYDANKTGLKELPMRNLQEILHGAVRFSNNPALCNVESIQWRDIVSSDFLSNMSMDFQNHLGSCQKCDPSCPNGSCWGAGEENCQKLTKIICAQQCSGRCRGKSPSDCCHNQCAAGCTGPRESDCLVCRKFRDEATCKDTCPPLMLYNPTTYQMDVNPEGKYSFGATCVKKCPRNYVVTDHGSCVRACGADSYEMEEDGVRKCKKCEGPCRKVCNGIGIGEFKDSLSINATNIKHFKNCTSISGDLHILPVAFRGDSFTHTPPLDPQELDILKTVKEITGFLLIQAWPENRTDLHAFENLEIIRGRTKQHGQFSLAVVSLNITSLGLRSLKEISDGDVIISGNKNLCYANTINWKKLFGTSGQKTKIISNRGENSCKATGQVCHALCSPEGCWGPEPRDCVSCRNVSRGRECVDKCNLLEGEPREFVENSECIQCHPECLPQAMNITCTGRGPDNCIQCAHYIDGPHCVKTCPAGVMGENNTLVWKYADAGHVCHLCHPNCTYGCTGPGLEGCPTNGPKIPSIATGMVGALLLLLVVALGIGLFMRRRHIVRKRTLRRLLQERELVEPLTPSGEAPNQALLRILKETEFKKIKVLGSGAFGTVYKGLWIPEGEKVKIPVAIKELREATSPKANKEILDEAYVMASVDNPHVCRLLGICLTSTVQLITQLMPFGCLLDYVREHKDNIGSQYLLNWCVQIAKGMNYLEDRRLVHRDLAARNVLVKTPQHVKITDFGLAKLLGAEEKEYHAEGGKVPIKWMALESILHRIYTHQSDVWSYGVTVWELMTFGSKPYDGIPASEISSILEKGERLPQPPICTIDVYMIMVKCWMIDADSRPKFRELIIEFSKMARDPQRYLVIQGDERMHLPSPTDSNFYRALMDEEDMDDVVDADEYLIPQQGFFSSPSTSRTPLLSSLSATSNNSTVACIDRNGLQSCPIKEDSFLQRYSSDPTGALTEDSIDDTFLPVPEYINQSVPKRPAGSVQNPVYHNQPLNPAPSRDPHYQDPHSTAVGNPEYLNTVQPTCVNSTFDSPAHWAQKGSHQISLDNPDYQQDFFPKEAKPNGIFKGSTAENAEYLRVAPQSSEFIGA

[16] = target: Platelet-derived growth factor receptor alpha (Homo sapiens) (UniProt P16234); assay: Inhibition of PDGFRA (unknown origin) at 1 uM by Z'-LYTE assay relative to control; outline: as §6
MCF7 [17] = assay: Induction of apoptosis in human MCF7 cells overexpressing VEGFR-3/FAK assessed as increase in caspase-3 cleavage after 24 hrs; assay type: functional, cell-based; outline: as §7
[18] = target: Vascular endothelial growth factor receptor 3 (Homo sapiens) (UniProt P35916); assay: Inhibition of FLT4 (unknown origin) at 1 uM by Z'-LYTE assay relative to control
Chain of Vascular endothelial growth factor receptor 3 (Homo sapiens) (P35916 whole entry): as the sequence (P35916 whole entry, looked up) above
Outline: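 Z'-LYTE SelectScreen single-point biochemical kinase assay, run as a contracted service. Compound at 1 µM and ATP at 100 µM in the reaction. Percent inhibition calculated per the Z'-LYTE analysis protocol, given as the mean of two independent runs.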

[19] = target: Protein-tyrosine kinase 2-beta (Homo sapiens) (UniProt Q14289); assay: Inhibition of PTK2B (unknown origin) at 1 uM by Z'-LYTE assay relative to control; outline: as §6
MIA PaCa-2 [20] = assay: Induction of apoptosis in human MIAPaCa2 cells transfected with retroviral expression vector pMSCV-LucSh at 70 uM after 24 hrs by CellEvent/TMRM dye-based microscopic analysis; assay type: functional, cell-based
Outline: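 10,000 cells/well plated and adhered overnight, then drug added for 24 h. Stained with 5 µM CellEvent caspase-3/7 dye plus 2.5 µM TMRM in PBS, 30 min at 37 °C in the dark. Imaged by fluorescence microscopy, and bright-green apoptotic nuclei counted in 6–8 fields per condition. Percent apoptosis normalized to control, from three independent experiments, compared by Student t test.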

[21] = target: Insulin-like growth factor 1 receptor (Homo sapiens) (UniProt P08069); assay: Inhibition of IGF1R (unknown origin) at 1 uM by Z'-LYTE assay relative to control; outline: as §6
[22] = target: RAC-alpha serine/threonine-protein kinase (Homo sapiens) (UniProt P31749); assay: Inhibition of AKT1 (unknown origin) at 1 uM by Z'-LYTE assay relative to control; outline: as §6
Chain of RAC-alpha serine/threonine-protein kinase (Homo sapiens) (P31749 whole entry): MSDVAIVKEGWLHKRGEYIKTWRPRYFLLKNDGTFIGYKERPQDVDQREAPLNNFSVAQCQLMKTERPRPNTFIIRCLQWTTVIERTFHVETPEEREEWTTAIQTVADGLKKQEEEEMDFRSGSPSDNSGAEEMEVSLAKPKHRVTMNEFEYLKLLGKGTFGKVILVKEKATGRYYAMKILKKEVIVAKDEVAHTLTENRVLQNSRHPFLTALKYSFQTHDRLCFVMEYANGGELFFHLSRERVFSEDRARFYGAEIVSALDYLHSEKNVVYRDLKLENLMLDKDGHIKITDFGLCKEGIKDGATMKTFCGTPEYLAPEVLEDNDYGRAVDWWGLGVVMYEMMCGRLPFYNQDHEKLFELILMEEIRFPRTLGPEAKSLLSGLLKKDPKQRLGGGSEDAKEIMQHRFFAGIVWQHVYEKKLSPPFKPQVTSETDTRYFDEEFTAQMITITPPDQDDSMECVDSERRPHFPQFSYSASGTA

[23] = target: T1, Focal adhesion kinase 1/vascular endothelial growth factor receptor 3 (Homo sapiens); assay: Inhibition of FAK/VEGFR-3 interaction in human MCF7 cells assessed as decrease in VEGFR3 protein level at 10 uM after 24 hrs by immunoprecipitation assay; assay type: cell-based
Outline: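 MCF7-VEGFR3 cells treated with selected analogs for 24 h, then lysed in NP40 buffer. FAK immunoprecipitated with clone 4.47 after preclearing, 2 h antibody binding and overnight incubation with Protein A/G beads at 4 °C. Co-precipitated VEGFR3 and total FAK detected by immunoblot on 7.5% gel.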

MIA PaCa-2 [24] = assay: Induction of apoptosis in human MIAPaCa2 cells transfected with retroviral expression vector pMSCV-LucSh assessed as increase in PARP cleavage after 24 hrs; assay type: functional, cell-based
Outline: (§8)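 Cells seeded to reach about 80% confluence at 24 h, then drug-treated at increasing doses for 24 h at 37 °C. Lysed in 1% NP40 buffer with protease and phosphatase inhibitors. 30 µg protein run on SDS gel and transferred to PVDF. Immunoblotted overnight at 4 °C with caspase-3 and PARP rabbit polyclonals for cleavage products. ECL detection.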

MIA PaCa-2 [25] = assay: Cytotoxicity against human MIAPaCa2 cells transfected with retroviral expression vector pMSCV-LucSh assessed as inhibition of colony formation at 10 uM after 14 days by 1,9-dimethyl-methylene blue staining-based assay; assay type: functional, cell-based; outline: as §2
[26] = target: Vascular endothelial growth factor receptor 2 (Homo sapiens) (UniProt P35968); assay: Inhibition of KDR (unknown origin) at 1 uM by Z'-LYTE assay relative to control; outline: as §6
MIA PaCa-2 [27] = assay: Induction of apoptosis in human MIAPaCa2 cells transfected with retroviral expression vector pMSCV-LucSh assessed as increase in caspase-3 cleavage after 24 hrs; assay type: functional, cell-based; outline: as §8

For `CN(C)CCN(Cc1ccc(Cl)cc1)c1ccccn1` [CHLORPYRAMIN HYDROCHLORIDE], the inhibition [1] was “Dose-dependent effect”, the inhibition (MIA PaCa-2 [2]) was “Active” and the inhibition (MCF7 [3]) was “Active”. For the same compound, the inhibition [4] was “Dose-dependent effect”, the inhibition [5] was “Dose-dependent effect” and the inhibition [6] was “Dose-dependent effect”. It also gave a Kd (Focal adhesion kinase 1 [7]) of 570 nM.
With `CCCCCCN(CCN(C)C)c1ccccc1` the “growth inhibition (GI)” value (C8161) was “inactive”, the “growth inhibition (GI)” value (MDA-MB-231) was “inactive” and the “growth inhibition (GI)” value (PANC-1) was “inactive”. For the same compound, the “growth inhibition (GI)” value (MIA PaCa-2 [8]) was “inactive”, the “growth inhibition (GI)” value (A-375) was “inactive” and the “growth inhibition (GI)” value (U-87MG ATCC) was “inactive”.
With `CN(C)CCN(Cc1ccc(Cl)cc1)c1ccc2ccccc2n1` the inhibition [9] was 1%, the Activity (MCF7 [10]) was “Active” and the inhibition (MCF7 [11]) was “Active”. The inhibition [1] was “Dose-dependent effect”, the inhibition [4] was “Dose-dependent effect” and the inhibition [12] was 3%. For the same compound, the inhibition (Focal adhesion kinase 1 [13]) was 13%, the inhibition [5] was “Dose-dependent effect” and the Activity (MCF7 [14]) was “Dose-dependent effect”. For the same compound, the “growth inhibition (GI)” value (PANC-1) was “Active”, the inhibition [15] was 4% and the inhibition [16] was 8%. The “growth inhibition (GI)” value (MIA PaCa-2 [8]) was “Active”, the Activity (MCF7 [17]) was “Dose-dependent effect” and the inhibition [18] was 4%. For the same compound, the inhibition [19] was 0%, the Activity (MIA PaCa-2 [20]) was “Active” and the inhibition [21] was 11%. The inhibition [6] was “Dose-dependent effect”, the Kd (Focal adhesion kinase 1 [7]) was 18 nM and the inhibition [22] was 7%. The inhibition [23] was “Active”, the Activity (MIA PaCa-2 [24]) was “Dose-dependent effect” and the inhibition (MIA PaCa-2 [25]) was “Active”. The inhibition [26] was 14% and the Activity (MIA PaCa-2 [27]) was “Dose-dependent effect”.
With `CCCCCCCCCCCCN(CCN(C)C)c1ccccn1` the “growth inhibition (GI)” value (C8161) was “Active”, the “growth inhibition (GI)” value (MDA-MB-231) was “Active” and the “growth inhibition (GI)” value (PANC-1) was “Active”. For the same compound, the “growth inhibition (GI)” value (MIA PaCa-2 [8]) was “Active”, the “growth inhibition (GI)” value (A-375) was “Active” and the “growth inhibition (GI)” value (U-87MG ATCC) was “Active”.
